Data: article PMC11078769 (Heliyon, 2024)

What was measured:
L. monocytogenes = conditions: as reported; cited from earlier work
MCF10A human cells = conditions: 0.27 to 27 μmol/L; cited from earlier work
[1] = tested on: defibrinated erythrocytes; conditions: enterocin AS-48 at 5–20 μmol/L; cited from earlier work
CCDC18Co human cells = conditions: 0.27 to 27 μmol/L; cited from earlier work
[2] = tested on: L. monocytogenes ATCC 19115; assay: Inhibition of biofilm formation, crystal violet; assay type: cell-based, Listeria monocytogenes; conditions: sodium lactate at 5 % (positive control); 37 °C, 24 h, crystal violet A570
Outline: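 Test compound stock mixed with L. monocytogenes at 10^6 CFU/mL to final 2, 4 and 8 μg/mL, grown in microplate wells. Phosphate buffer (pH 7.0) served as negative control. Planktonic cells removed, wells washed twice with phosphate buffer, then stained 30 min with 0.1 % crystal violet and rinsed. Bound dye eluted with 95 % ethanol. Run in triplicate.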

Molecule | MIC (L. monocytogenes) | Cytotoxicity (MCF10A human cells) | percent hemolysis [1] | Cytotoxicity (CCDC18Co human cells) | inhibition rate of biofilm formation [2]
enterocin AS-48 | 0.1 µg/mL | no cytotoxicity | 3%–22.6 | no cytotoxicity | 
CC(O)C(=O)[O-].[Na+] (centres unmarked) [sodium lactate] |  |  |  |  | 54.36%
